Assay results reported in ChEMBL document CHEMBL4689842, “EUbOPEN Chemogenomics Library wave 1” (2021).

System: HEK-293T
Assay: Multiplex assay against HEK293T;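 as to Population Tubulin-Different-Phenotype (%): share of the cells with healthy nuclei that show this phenotype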
Type: toxicity, cell-based
Settings: human
Summary of the method: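 Imaging took place on a CQ1 microscope at 37°C and 5% CO2 once compound had been added to live cells stained at seeding with Hoechst33342, BioTracker Green Microtubule Cytoskeleton Dye, MitoTracker Red and Annexin V Alexa Fluor 680. CellPathfinder machine-learning gating classed cells as Hoechst high-intensity objects or normal cells, classed normal cells as having healthy, pyknosed or fragmented nuclei, and classed pyknosed cells as mitotic or apoptotic. Tubulin, mitochondrial-mass and membrane-permeability phenotypes are per cents of the healthy-nucleus cells.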

[1] = 12 h, 1 µM, compound concentration 1 uM, replicate 1
[2] = 12 h, 1 µM, compound concentration 1 uM, replicate 2
[3] = 12 h, 10 µM, compound concentration 10 uM, replicate 1
[4] = 12 h, 10 µM, compound concentration 10 uM, replicate 2
[5] = 24 h, 1 µM, compound concentration 1 uM, replicate 1
[6] = 24 h, 1 µM, compound concentration 1 uM, replicate 2
[7] = 24 h, 10 µM, compound concentration 10 uM, replicate 1
[8] = 24 h, 10 µM, compound concentration 10 uM, replicate 2
[9] = 48 h, 1 µM, compound concentration 1 uM, replicate 1
[10] = 48 h, 1 µM, compound concentration 1 uM, replicate 2
[11] = 48 h, 10 µM, compound concentration 10 uM, replicate 1
[12] = 48 h, 10 µM, compound concentration 10 uM, replicate 2

CC(C)NCC(O)COc1ccc(CCOCC2CC2)cc1.Cl (stereo not given) [BETAXOLOL HYDROCHLORIDE]
Population Apoptotic (%) [1]: 43%
Population Fragmented Nuclei (%) [1]: 7%
Population Healthy Nuclei (%) [1]: 49%
Population Hoechst High Intensity Objects (%) [1]: 10%
Population Membrane Permeable-Phenotype (%) [1]: 3%
Population Mitochondria Different-Phenotype (%) [1]: 82%
Population Mitotic Cells (%) [1]: 56%
Population Normal (%) [1]: 89%
Population Pyknosed Nuclei (%) [1]: 43%
Population Tubulin-Different-Phenotype (%) [1]: 56%
Total Cell Count [1]: 343
Population Apoptotic (%) [2]: 12%
Population Fragmented Nuclei (%) [2]: 6%
Population Healthy Nuclei (%) [2]: 43%
Population Hoechst High Intensity Objects (%) [2]: 1%
Population Membrane Permeable-Phenotype (%) [2]: 8%
Population Mitochondria Different-Phenotype (%) [2]: 14%
Population Mitotic Cells (%) [2]: 87%
Population Normal (%) [2]: 98%
Population Pyknosed Nuclei (%) [2]: 50%
Population Tubulin-Different-Phenotype (%) [2]: 19%
Total Cell Count [2]: 227
Population Apoptotic (%) [3]: 55%
Population Fragmented Nuclei (%) [3]: 9%
Population Hoechst High Intensity Objects (%) [3]: 13%
Population Membrane Permeable-Phenotype (%) [3]: 1%
Population Mitochondria Different-Phenotype (%) [3]: 100%
Population Mitotic Cells (%) [3]: 44%
Population Normal (%) [3]: 86%
Population Pyknosed Nuclei (%) [3]: 59%
Population Tubulin-Different-Phenotype (%) [3]: 95%
Total Cell Count [3]: 247
Population Apoptotic (%) [4]: 36%
Population Fragmented Nuclei (%) [4]: 3%
Population Healthy Nuclei (%) [4]: 30%
Population Hoechst High Intensity Objects (%) [4]: 2%
Population Membrane Permeable-Phenotype (%) [4]: 6%
Population Mitochondria Different-Phenotype (%) [4]: 71%
Population Mitotic Cells (%) [4]: 63%
Population Normal (%) [4]: 97%
Population Pyknosed Nuclei (%) [4]: 65%
Population Tubulin-Different-Phenotype (%) [4]: 77%
Total Cell Count [4]: 259
Population Apoptotic (%) [5]: 45%
Population Fragmented Nuclei (%) [5]: 6%
Population Healthy Nuclei (%) [5]: 60%
Population Hoechst High Intensity Objects (%) [5]: 7%
Population Membrane Permeable-Phenotype (%) [5]: 2%
Population Mitochondria Different-Phenotype (%) [5]: 65%
Population Mitotic Cells (%) [5]: 54%
Population Normal (%) [5]: 92%
Population Pyknosed Nuclei (%) [5]: 33%
Population Tubulin-Different-Phenotype (%) [5]: 37%
Total Cell Count [5]: 403
Population Apoptotic (%) [6]: 10%
Population Healthy Nuclei (%) [6]: 64%
Population Hoechst High Intensity Objects (%) [6]: 1%
Population Membrane Permeable-Phenotype (%) [6]: 7%
Population Mitochondria Different-Phenotype (%) [6]: 22%
Population Mitotic Cells (%) [6]: 89%
Population Normal (%) [6]: 98%
Population Pyknosed Nuclei (%) [6]: 29%
Population Tubulin-Different-Phenotype (%) [6]: 32%
Total Cell Count [6]: 314
Population Apoptotic (%) [7]: 69%
Population Fragmented Nuclei (%) [7]: 11%
Population Healthy Nuclei (%) [7]: 32%
Population Hoechst High Intensity Objects (%) [7]: 15%
Population Membrane Permeable-Phenotype (%) [7]: 4%
Population Mitochondria Different-Phenotype (%) [7]: 98%
Population Mitotic Cells (%) [7]: 30%
Population Normal (%) [7]: 84%
Population Pyknosed Nuclei (%) [7]: 55%
Population Tubulin-Different-Phenotype (%) [7]: 80%
Total Cell Count [7]: 258
Population Apoptotic (%) [8]: 47%
Population Fragmented Nuclei (%) [8]: 2%
Population Healthy Nuclei (%) [8]: 50%
Population Hoechst High Intensity Objects (%) [8]: 5%
Population Membrane Permeable-Phenotype (%) [8]: 3%
Population Mitochondria Different-Phenotype (%) [8]: 80%
Population Mitotic Cells (%) [8]: 52%
Population Normal (%) [8]: 94%
Population Pyknosed Nuclei (%) [8]: 46%
Population Tubulin-Different-Phenotype (%) [8]: 82%
Total Cell Count [8]: 321
Population Apoptotic (%) [9]: 28%
Population Fragmented Nuclei (%) [9]: 8%
Population Healthy Nuclei (%) [9]: 79%
Population Hoechst High Intensity Objects (%) [9]: 5%
Population Membrane Permeable-Phenotype (%) [9]: 1%
Population Mitochondria Different-Phenotype (%) [9]: 28%
Population Mitotic Cells (%) [9]: 71%
Population Normal (%) [9]: 94%
Population Pyknosed Nuclei (%) [9]: 12%
Population Tubulin-Different-Phenotype (%) [9]: 31%
Total Cell Count [9]: 701
Population Apoptotic (%) [10]: 11%
Population Fragmented Nuclei (%) [10]: 6%
Population Healthy Nuclei (%) [10]: 81%
Population Hoechst High Intensity Objects (%) [10]: 3%
Population Membrane Permeable-Phenotype (%) [10]: 4%
Population Mitochondria Different-Phenotype (%) [10]: 6%
Population Mitotic Cells (%) [10]: 88%
Population Normal (%) [10]: 97%
Population Pyknosed Nuclei (%) [10]: 11%
Population Tubulin-Different-Phenotype (%) [10]: 22%
Total Cell Count [10]: 601
Population Apoptotic (%) [11]: 67%
Population Fragmented Nuclei (%) [11]: 14%
Population Healthy Nuclei (%) [11]: 48%
Population Hoechst High Intensity Objects (%) [11]: 14%
Population Membrane Permeable-Phenotype (%) [11]: 0%
Population Mitochondria Different-Phenotype (%) [11]: 84%
Population Mitotic Cells (%) [11]: 32%
Population Normal (%) [11]: 85%
Population Pyknosed Nuclei (%) [11]: 36%
Population Tubulin-Different-Phenotype (%) [11]: 61%
Total Cell Count [11]: 288
Population Apoptotic (%) [12]: 40%
Population Fragmented Nuclei (%) [12]: 4%
Population Healthy Nuclei (%) [12]: 72%
Population Hoechst High Intensity Objects (%) [12]: 4%
Population Membrane Permeable-Phenotype (%) [12]: 1%
Population Mitochondria Different-Phenotype (%) [12]: 63%
Population Mitotic Cells (%) [12]: 59%
Population Normal (%) [12]: 95%
Population Pyknosed Nuclei (%) [12]: 23%
Population Tubulin-Different-Phenotype (%) [12]: 77%
Total Cell Count [12]: 435
